“Also recorded” adds a separate entry of the source.
Molecular target: CK2α catalytic subunit (Homo sapiens, UniProt P68400)
Assay: In vitro phosphorylation assay of CK2α with peptide substrate RRRADDSDDDDD
Assay type: biochemical
Settings: substrate RRRADDSDDDDD
Procedure, shortened: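 Activity is expressed as % of no-peptide control, as the mean of at least three independent experiments. Full-length murine NBD1ΔF508 (389–673) tests were run at 350 μM ATP.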

Sequence of CK2α catalytic subunit (P68400 whole entry): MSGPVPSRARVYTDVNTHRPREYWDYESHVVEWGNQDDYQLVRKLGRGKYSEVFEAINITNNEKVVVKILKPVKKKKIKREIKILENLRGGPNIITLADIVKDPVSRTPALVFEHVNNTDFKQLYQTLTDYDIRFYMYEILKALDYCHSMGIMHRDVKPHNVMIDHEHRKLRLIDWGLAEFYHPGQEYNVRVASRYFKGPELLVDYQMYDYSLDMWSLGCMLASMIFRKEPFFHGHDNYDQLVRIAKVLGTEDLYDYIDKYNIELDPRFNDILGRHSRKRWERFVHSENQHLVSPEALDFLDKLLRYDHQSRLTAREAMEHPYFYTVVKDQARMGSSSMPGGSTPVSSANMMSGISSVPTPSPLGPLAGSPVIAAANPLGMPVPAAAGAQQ

Substance	inhibitory efficacy on CK2α (in words) (compared with the parent peptide)	onset of stimulation of CK2α catalytic activity (β-peptide alone) [µM]
CFTRΔI507 peptide: CFTR(500–518) peptide with Ile^507 deleted (GTIKENIFGVSYDEYRYR)	loss in inhibitory efficacy; also recorded: unable to exert the same efficacy of the CFTRΔF508 peptide	–
β-peptide: peptide reproducing the C-terminal segment of the CK2 β-subunit encompassing residues 182–203 (QFVPRLYGFKIHPMAYQLQLQA; UniProt P67870 182-203, looked up, fragment) [reference compound]	–	50

Reference: article PMC3026963 (The Biochemical journal, 2010)
